Experiment [1] addresses Transcription factor p65 (Human, UniProt Q04206). Nature of the experiment: Inhibition of TNF-alpha-stimulated human NF-kappaB p65 RelA subunit nuclear translocation in HUVEC. In a few lines:
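HUVEC (fewer than 8 passages) were seeded at 3,000 cells/well. Compounds were added in 8-point series, either from 10 µM final in media with 0.33% DMSO diluted 1:3, or from 8 µM diluted 1:2. After 3.5 h with compound, cells were stimulated with […] for 30 min. Cells were then fixed, permeabilized, stained with Hoechst and with anti-p65 plus an Alexa 647 secondary, and imaged automatically. IC50 is from curve fitting of one experiment run in triplicate, with BAY 11-7082 as the positive control.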

Experiment [2] is described as follows: Induction of human IkappaBalpha stabilization in OCI-Ly3 cells by green light emiting IkappaBalpha-fused luciferase reporter gene assay. (In general: A reporter such as luciferase makes a cellular process visible.)
A short description of experiment [3]: Induction of human IkappaBalpha stabilization in OCI-Ly3 cells assessed as ratio of green light emiting IkappaBalpha-fused luciferase expression to red light emiting native luciferase expression.

Peptide text beside a SMILES is read from it. * marks the point of attachment. Cbz = O=C(OCc1ccccc1)*

Transcription factor p65, sequence (Q04206 whole entry): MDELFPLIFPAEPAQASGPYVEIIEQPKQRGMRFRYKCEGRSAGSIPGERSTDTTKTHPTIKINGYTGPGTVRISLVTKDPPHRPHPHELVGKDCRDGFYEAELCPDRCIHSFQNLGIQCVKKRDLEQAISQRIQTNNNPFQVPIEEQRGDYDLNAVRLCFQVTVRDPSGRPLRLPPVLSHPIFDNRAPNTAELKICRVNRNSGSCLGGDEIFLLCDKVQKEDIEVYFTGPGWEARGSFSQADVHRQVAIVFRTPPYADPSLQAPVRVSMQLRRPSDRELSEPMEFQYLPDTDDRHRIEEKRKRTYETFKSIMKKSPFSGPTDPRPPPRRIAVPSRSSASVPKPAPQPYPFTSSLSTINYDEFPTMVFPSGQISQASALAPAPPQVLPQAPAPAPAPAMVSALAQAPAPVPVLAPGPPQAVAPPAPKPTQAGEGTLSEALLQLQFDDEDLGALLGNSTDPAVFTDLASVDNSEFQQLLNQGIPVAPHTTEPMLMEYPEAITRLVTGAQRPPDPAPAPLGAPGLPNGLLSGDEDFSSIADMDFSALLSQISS

For the compound `Cc1ccc2cccc(NS(=O)(=O)c3ccc(Cl)s3)c2n1`, it took 1 µM to reach half-maximal inhibition in experiment [1] (IC50). For the same compound, the EC50 in experiment [2] was found to be 1.4 µM; in experiment [3], 2.1 µM.
The corresponding values for `COc1cc(NS(=O)(=O)c2ccc(C)cc2[N+](=O)[O-])c2ncccc2c1` are 2.1 µM, 6.8 µM and 7.6 µM.
For `COc1cc2cccnc2c2c1-c1cc(C)ccc1S(=O)(=O)N2` the same measures were 1.2 µM, 1.3 µM and 1.6 µM.
`COc1cnc2c3c(ccc2c1)-c1ccccc1S(=O)(=O)N3` returned a concentration for half-maximal inhibition (IC50) in experiment [1] of 2.5 µM.
With `COc1ccc(S(=O)(=O)Nc2cccc3ccc(C)nc23)c([N+](=O)[O-])c1`, in experiment [1], the IC50 is 1 µM.
In turn, `COc1ccc2c(c1)-c1ccc3cccnc3c1NS2(=O)=O` showed a half-inhibitory concentration (IC50) in experiment [1] of 1 µM. In addition, the results for the EC50 in experiment [2] and in experiment [3] were 1.3 µM and 1.4 µM, respectively.
In experiment [1], `O=[N+]([O-])c1cc(C(F)(F)F)ccc1S(=O)(=O)Nc1cccc2cccnc12` had an IC50 of 3.7 µM. Moreover, the figures for the 50% effective concentration (EC50) in experiment [2] and in experiment [3] were 3.6 µM and 20 µM, respectively.
On to `Cc1cnc2c3c(ccc2c1)-c1ccccc1S(=O)(=O)N3`, for which the results for the EC50 in experiment [2] and in experiment [3] were 7 µM and 10 µM, respectively.
`O=[N+]([O-])c1ccc(S(=O)(=O)Nc2cccc3cccnc23)cc1` had an IC50 in experiment [1] of 1.5 µM. In addition, the results for the concentration giving a half-maximal response (EC50) in experiment [2] and in experiment [3] were 6.5 µM and 17 µM, respectively.
The corresponding values for `Cc1ccc2cccc(NS(=O)(=O)c3ccccc3N)c2n1` are 2.8 µM, 8 µM and 8 µM.
As for `Cc1ccc2cccc(NS(=O)(=O)c3cc([N+](=O)[O-])ccc3C)c2n1`, the EC50 in experiment [2] is > 20 µM; in experiment [3] it was > 57 µM.
On to `O=S(=O)(Nc1cccc2cccnc12)c1ccccc1` [N-(quinolin-8-yl)benzenesulfonamide], for which the IC50 in experiment [1] was > 10 µM. The half-maximal effective concentration (EC50) stood at 17 µM in experiment [2] and 20 µM in experiment [3].
For `Cc1ccc2cccc(NS(=O)(=O)c3cccc([N+](=O)[O-])c3)c2n1` the same measures were 0.9 µM, 6 µM and 13 µM.
Regarding `COc1cc(NS(=O)(=O)c2ccc(C)cc2)c2nc(C)ccc2c1`, in experiment [1], the IC50 was > 10 µM. Moreover, the EC50 in experiment [2] and in experiment [3] was 20 µM in each case.
Consider `O=S1(=O)Nc2c(ccc3cccnc23)-c2cc(Cl)ccc21`, for which, in experiment [1], the IC50 was 1.1 µM. The concentration giving a half-maximal response (EC50) in experiment [2] came out at 1.1 µM; in experiment [3], 11 µM.
Take `COc1cc(NS(=O)(=O)c2ccc(C)cc2[N+](=O)[O-])c2nc(C)ccc2c1`: the concentration for a half-maximal effect (EC50) in experiment [2] is > 10 µM; in experiment [3], > 57 µM.
Consider `COc1cc(NS(=O)(=O)c2ccc(C)cc2N)c2nc(C)ccc2c1`, for which the 50% effective concentration (EC50) in experiment [2] is 9.4 µM; in experiment [3], 3 µM.
`O=S1(=O)Nc2c(ccc3cccnc23)-c2ccccc21` [5H-quinolino[8,7-c][1,2]benzothiazine 6,6-dioxide]: in experiment [1], the 50% inhibitory concentration (IC50) turned out to be 1 µM. Also, the EC50 in experiment [2] came to 2.2 µM; in experiment [3], 2.6 µM.
The corresponding values for `O=S(=O)(Nc1cccc2cccnc12)c1cccs1` are 3.6 µM, 5.3 µM and 9 µM.
`O=S(=O)(Nc1cccc2cccnc12)c1ccc(Cl)s1` returned an IC50 in experiment [1] of 1.3 µM. In addition, the concentration for a half-maximal effect (EC50) in experiment [2] and in experiment [3] was 2.7 µM throughout.
In experiment [1], `COc1ccc2c(c1)-c1ccc3ccc(C)nc3c1NS2(=O)=O` displayed a half-maximal inhibitory concentration (IC50) of 2.5 µM. Moreover, the half-maximal effective concentration (EC50) in experiment [2] was 3.7 µM; in experiment [3], 3.4 µM.
For `Cc1ccc2ccc3c(c2n1)NS(=O)(=O)c1ccc(C(F)(F)F)cc1-3` the same measures were 1.2 µM, 8.9 µM and 7.2 µM.
Regarding `Cc1ccc(S(=O)(=O)/C=C/C#N)cc1` [BAY-11-7082], in experiment [1], the IC50 is 3 µM.
`Cc1ccc2c(c1)-c1ccc3cccnc3c1NS2(=O)=O` returned a concentration for half-maximal inhibition (IC50) in experiment [1] of 0.6 µM. Besides, the values for the EC50 in experiment [2] and in experiment [3] were 0.5 µM and 0.8 µM, respectively.
For `O=S1(=O)Nc2c(ccc3cccnc23)-c2cc(F)ccc21` the same measures were 1.7 µM, 4.1 µM and 12 µM.
In experiment [1], `COc1cc(NS(=O)(=O)c2ccc(C)cc2N)c2ncccc2c1` came in with a half-maximal inhibitory concentration (IC50) of 1 µM. Besides, the EC50 in experiment [2] and in experiment [3] was 4 µM each time.
Consider `Cc1ccc2ccc3c(c2n1)NS(=O)(=O)c1ccc(O)cc1-3`, for which, in experiment [1], the 50% inhibitory concentration (IC50) was determined as 10 µM. The EC50 in experiment [2] was determined as 8 µM; in experiment [3], 11 µM.
Turning to `CC(C)C[C@@H](C=O)NC(=O)[C@H](CC(C)C)NC(=O)[C@H](CC(C)C)NC(=O)OCc1ccccc1` [{1-[(S)-(S)-1-((S)-1-Formyl-3-methyl-butylcarbamoyl)-3-methyl-butylcarbamoyl]-3-methyl-butyl}-carbamic acid benzyl ester] (Cbz-Leu-Leu-Leu-aldehyde), the EC50 in experiment [2] came to 1 µM; in experiment [3] it was 5.2 µM.
As for `Cc1ccc2cccc(NS(=O)(=O)c3ccc(C(F)(F)F)cc3[N+](=O)[O-])c2n1`, the concentration for half-maximal inhibition (IC50) in experiment [1] was determined as 1.1 µM. For the same compound, the concentration for a half-maximal effect (EC50) in experiment [2] is 10 µM; in experiment [3], 3.6 µM.
The corresponding values for `Cc1ccc([N+](=O)[O-])cc1S(=O)(=O)Nc1cccc2cccnc12` are 1.6 µM, 1 µM and > 10 µM.
The corresponding values for `Cc1ccc2cccc(NS(=O)(=O)c3ccc(Br)s3)c2n1` are 1.4 µM, 6.1 µM and 6.4 µM.
`Cc1ccc2cccc(NS(=O)(=O)c3ccccc3[N+](=O)[O-])c2n1` came in with a concentration for half-maximal inhibition (IC50) in experiment [1] of 3.8 µM. Further, the figures for the EC50 in experiment [2] and in experiment [3] were 6.8 µM and 8 µM, respectively.
The corresponding values for `O=S1(=O)Nc2c(ccc3cccnc23)-c2cc(C(F)(F)F)ccc21` are 1 µM, 0.7 µM and 1 µM.
For `O=S(=O)(Nc1cccc2cccnc12)c1ccc(Br)s1` the same measures were 1.1 µM, 5.9 µM and 6.8 µM.
The corresponding values for `COc1cc2ccc(C)nc2c2c1-c1cc(C)ccc1S(=O)(=O)N2` are 0.9 µM, 1.4 µM and 2.3 µM.
In the case of `Nc1ccccc1S(=O)(=O)Nc1cccc2cccnc12`, the IC50 in experiment [1] worked out at 2 µM. Also, the EC50 in experiment [2] came out at 11 µM; in experiment [3], 8.5 µM.
The corresponding values for `O=[N+]([O-])c1ccccc1S(=O)(=O)Nc1cccc2cccnc12` [2-nitro-N-quinolin-8-yl-benzenesulfonamide] are 3.2 µM, 11 µM and 12 µM.

Usually IC50 stands for the point on the concentration scale where inhibition reaches its midpoint. Read a low IC50 as inhibition by little substance. As a reminder, the EC50 is the concentration that produces a half-maximal response.

The values above are taken from BindingDB's records for doi:10.1016/j.bmcl.2007.10.100 (Columbia University, 2008).
